≈ marks a conversion by molar mass, not a printed value. Calls of active or inactive are those of the source. The calls are words filed in the database; no cut-off is given here. *1 amine or outer side, *2 acyl side, *3 side chain or, on linkers, in order; H or OH if unused. Where a SMILES comes first, the peptide text is derived from it. [ ]: non-standard residue; d: D form. The star is where a group is joined. X1 = C/C(=N\OCC(=O)[*:2])c1ccc(N[*:1])cc1; Benzoyl(5-Br-2-OH) = O=C(c1cc(Br)ccc1O)*; Palmitoyl = CCCCCCCCCCCCCCCC(=O)*; Decanoyl = CCCCCCCCCC(=O)*
Columns and labels:
[1] = Retention time of the compound by RP-HPLC analysis; assay type: physicochemical
In short: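 Analytical RP-HPLC on a C18 column (5 μm, 100 Å, 4.6 × 150 mm). Eluent A 0.1% TFA in water, eluent B 0.1% TFA in acetonitrile-water 80:20. Gradient 0% B for 5 min, to 60% B at 15 min, to 100% B at 25 min. Flow 1 mL/min, detection at 220 nm.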

[2] = Selectivity index, ratio of IC50 for cytotoxicity against mouse bone marrow derived macrophages to MIC for antimycobacterial activity against Mycobacterium tuberculosis H37Rv ATCC 27294; assay type: toxicity; conditions: read-out: Selectivity Index
In short: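 Murine bone marrow-derived macrophages exposed for 48 h, top concentration 100 µM. Viability read by MTT and IC50 taken from dose-response curves. SI = IC50/MIC against H37Rv.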

[3] = tested on: Mycobacterium tuberculosis; test: Antimycobacterial activity against Mycobacterium tuberculosis H37Rv ATCC 27294 assessed as reduction in bacterial growth after 28 days by serial dilution method; assay type: functional; conditions: H37Rv ATCC 27294, 672 h, time 28 day
In short: (§1)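 Broth MIC in Sula semisynthetic medium, pH 6.5; 4-week incubation, with 21-day values […] where indicated. Drug-free inoculated bacteria served as growth control. MIC also expressed as drug content (µg/mL) = MIC (µM) × average SAL molar mass × number of SAL per conjugate / 1000.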

[4] = tested on: Mycobacteroides abscessus; test: Antimycobacterial activity against Mycobacterium abscessus ATCC 19977 assessed as reduction in colony forming unit after 7 days by serial dilution method; assay type: functional, organism-based; conditions: time 7.0 day
In short: (§2)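 MIC determined in Sula semisynthetic medium, pH 6.5, 1 week incubation. Growth inhibition confirmed by plating on Löwenstein-Jensen solid medium and counting CFU. Bacteria inoculated without drug served as growth control.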

[5] = Selectivity index, ratio of IC50 for cytostatic activity against human MONO-MAC-6 cells to MIC for antimycobacterial activity against Mycobacterium tuberculosis H37Rv ATCC 27294; assay type: toxicity, cell-based; conditions: read-out: Selectivity Index
In short: (§3)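 MTT assay on MonoMac6 or HepG2 cells after 24 h exposure, top concentration 200 µM. SI = IC50 (µM)/MIC (µM) against H37Rv from the 4-week Sula medium assay.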

[6] = tested on: Mycobacterium tuberculosis; test: […] antimycobacterial activity against Mycobacterium tuberculosis H37Rv ATCC 27294 infected in human MONO-MAC-6 cells assessed as reduction in colony forming unit at 250 uM for 6 days by colony counting based analysis; assay type: functional, organism-based; conditions: time 6.0 day
In short: (§4)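 MonoMac6 monolayers infected with H37Rv, then treated with compound at 125 or 250 µM for 3 days. Treatment repeated with fresh compound solution for another 3 days. Intracellular bacteria quantified as CFU against untreated infected cells.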

[7] = tested on: Mycobacteroides abscessus; test: Antimycobacterial activity against Mycobacterium abscessus ATCC 19977 assessed as reduction in bacterial growth after 7 days by serial dilution method; assay type: functional; conditions: ATCC 19977, 168 h, time 7 day; in short: as §2
[8] = Selectivity index, ratio of IC50 for cytostatic activity against human HepG2 cells to MIC for antimycobacterial activity against Mycobacterium tuberculosis H37Rv ATCC 27294; assay type: toxicity, cell-based; conditions: read-out: Selectivity Index; in short: as §3
[9] = tested on: Mycobacterium tuberculosis; test: Antimycobacterial activity against Mycobacterium tuberculosis H37Rv ATCC 27294 assessed as reduction in colony forming unit after 28 days by serial dilution method; assay type: functional, organism-based; conditions: time 28.0 day
In short: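 After the 4-week MIC incubation in Sula semisynthetic medium (pH 6.5), growth inhibition confirmed by plating on Löwenstein-Jensen solid medium and counting colony forming units.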

MONO-MAC-6 = test: Cytostatic activity against human MONO-MAC-6 cells assessed as reduction in cell viability incubated for 24 hrs by MTT assay; assay type: functional, cell-based; conditions: MONO-MAC-6, 24 h
In short: (§5)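 MTT viability assay after 24 h exposure of MonoMac6 human monocytic cells or HepG2 human hepatocellular carcinoma cells. Top concentration 200 μM. IC50 taken from dose-response curves as the concentration reducing viability to 50% of maximal.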

[10] = Stability in rat liver lysosomal homogenate assessed as drug degradation at 50 uM and measured upto 24 hrs by HPLC-MS analysis; assay type: ADME, subcellular, Lysosome; conditions: tissue homogenate
In short: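 Conjugates incubated in rat liver lysosomal homogenate. Reaction mixtures sampled at 5 min, 1 h, 2 h, 4 h, 8 h and 24 h and analysed by HPLC-MS (chromatograms and mass spectra) to identify intact conjugate, fragments and cleavage sites.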

[11] = Cytotoxicity against mouse bone marrow derived macrophages assessed as reduction in cell viability incubated for 48 hrs by MTT assay; assay type: toxicity, cell-based, Macrophage
In short: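 Murine bone marrow-derived macrophages exposed for 48 h, viability by MTT. Highest concentration tested 100 µM. IC50 taken from dose-response curves.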

[12] = tested on: Mycobacterium tuberculosis; test: […] antimycobacterial activity against Mycobacterium tuberculosis H37Rv ATCC 27294 infected in human MONO-MAC-6 cells assessed as reduction in colony forming unit at 125 uM for 6 days by colony counting based analysis; assay type: functional, organism-based; conditions: time 6.0 day; in short: as §4
HepG2 = test: Cytostatic activity against human HepG2 cells assessed as reduction in cell viability incubated for 24 hrs by MTT assay; assay type: functional, cell-based; conditions: HepG2, 24 h; in short: as §5
[13] = tested on: Mycobacterium tuberculosis; test: Antimycobacterial activity against Mycobacterium tuberculosis H37Rv ATCC 27294 assessed as reduction in bacterial growth after 21 days by serial dilution method; assay type: functional; conditions: H37Rv ATCC 27294, 504 h, time 21 day; in short: as §1
[14] = Stability of the compound in Sula's semisynthetic medium containing 10% DMSO assessed as 2-hydroxyacetyl-tuftsin derivative formation at pH 6.5 at 2 mg/ml after 4 weeks at 37 degree C by reverse phase HPLC analysis
In short: (§6)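 Conjugate incubated in Sula semisynthetic medium (pH 6.5) at 37 °C for 4 weeks. Decomposition to free salicylanilide and 2-hydroxyacetyl-tuftsin derivative followed by analytical RP-HPLC and mass spectrometry.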

[15] = Stability of the compound in Sula's semisynthetic medium containing 10% DMSO assessed as free salicylanilide formation at pH 6.5 at 2 mg/ml after 4 weeks at 37 degree C by reverse phase HPLC analysis; in short: as §6

SMILES	Retention_time [1] [min]	selectivity ratio [2]	MIC [3] [µM]	Activity [4]	selectivity ratio [5]	Activity [6]	MIC [7] [µM]	selectivity ratio [8]	Activity [9]	IC50 (MONO-MAC-6) [µM]	Stability [10]	IC50 at 48 h [11] [µM]	Activity [12]	IC50 (HepG2) [µM]	MIC [13] [µM]	Stability [14]	Stability [15]
C/C(=N\OCC(=O)N[C@H](C(=O)N[C@@H](CCCCN)C(=O)N1CCC[C@H]1C(=O)N[C@@H](CCCCN)C(=O)NCC(N)=O)[C@@H](C)O)c1ccc(NC(=O)c2cc(Br)ccc2O)cc1 ({Benzoyl(5-Br-2-OH)}-[X1]TKPKG-NH2)	15.6	4.6	21.8 (≈ 20 µg/mL)	Active	> 9.2	Active	174 (≈ 160 µg/mL)	> 9.2	Active	> 200	Unstable	> 100	Active	> 200			
CCCCCCCCCCCCCCCC(=O)NCCCC[C@H](NC(=O)[C@@H]1CCCN1C(=O)[C@H](CCCCN)NC(=O)[C@@H](NC(=O)CNC(=O)[C@H](CCCCN)NC(=O)[C@@H]1CCCN1C(=O)[C@H](CCCCN)NC(=O)[C@@H](NC(=O)CNC(=O)[C@H](CCCCN)NC(=O)[C@@H]1CCCN1C(=O)[C@H](CCCCN)NC(=O)[C@@H](NC(=O)CO/N=C(\C)c1ccc(NC(=O)c2cc(Br)ccc2O)cc1)[C@@H](C)O)[C@@H](C)O)[C@@H](C)O)C(=O)NCC(=O)N[C@H](C(=O)N[C@@H](CCCCN)C(=O)N1CCC[C@H]1C(=O)N[C@@H](CCCCN)C(=O)NCC(N)=O)[C@@H](C)O ({Benzoyl(5-Br-2-OH)}-[X1]TKPKGTKPKGTKPK(Palmitoyl)GTKPKG-NH2)	17.3			Active	0.3	Active	74.3 (≈ 200 µg/mL)	0.5	Active	20.9	Unstable		Active	40.4	74.3 (≈ 200 µg/mL)		
CCCCCCCCCCCCCCCC(=O)NCCCC[C@H](NC(=O)[C@@H]1CCCN1C(=O)[C@H](CCCCN)NC(=O)[C@@H](NC(=O)CO/N=C(\C)c1ccc(NC(=O)c2cc(Br)ccc2O)cc1)[C@@H](C)O)C(=O)NCC(N)=O ({Benzoyl(5-Br-2-OH)}-[X1]TKPK(Palmitoyl)G-NH2)				Active	0.3	Active	173 (≈ 200 µg/mL)	0.1	Active	53.8	Unstable		Active	23.2	173 (≈ 200 µg/mL)		
C/C(=N\OCC(=O)NCC(=O)N[C@@H](Cc1ccccc1)C(=O)N[C@@H](CC(C)C)C(=O)NCC(=O)N[C@H](C(=O)N[C@@H](CCCCN)C(=O)N1CCC[C@H]1C(=O)N[C@@H](CCCCN)C(=O)NCC(=O)N[C@H](C(=O)N[C@@H](CCCCN)C(=O)N1CCC[C@H]1C(=O)N[C@@H](CCCCN)C(=O)NCC(=O)N[C@H](C(=O)N[C@@H](CCCCN)C(=O)N1CCC[C@H]1C(=O)N[C@@H](CCCCN)C(=O)NCC(=O)N[C@H](C(=O)N[C@@H](CCCCN)C(=O)N1CCC[C@H]1C(=O)N[C@@H](CCCCN)C(=O)NCC(N)=O)[C@@H](C)O)[C@@H](C)O)[C@@H](C)O)[C@@H](C)O)c1ccc(NC(=O)c2cc(Br)ccc2O)cc1	15.7	0.7			0.6			0.8		86.6	Unstable	92.1		112			
CCCCCCCCCC(=O)NCCCC[C@H](NC(=O)[C@@H]1CCCN1C(=O)[C@H](CCCCN)NC(=O)[C@@H](NC(=O)CO/N=C(\C)c1ccc(NC(=O)c2cc(Br)ccc2O)cc1)[C@@H](C)O)C(=O)NCC(N)=O ({Benzoyl(5-Br-2-OH)}-[X1]TKPK(Decanoyl)G-NH2)				Active	0.4	Active	186 (≈ 200 µg/mL)	0.3	Active	72.6	Unstable		Active	55.8	186 (≈ 200 µg/mL)		
CCCCCCCCCCCCCCCC(=O)NCCCC[C@H](NC(=O)[C@@H]1CCCN1C(=O)[C@H](CCCCN)NC(=O)[C@@H](NC(=O)CO/N=C(\C)c1ccc(NC(=O)c2cc(Br)ccc2O)cc1)[C@@H](C)O)C(=O)NCC(=O)N[C@H](C(=O)N[C@@H](CCCCN)C(=O)N1CCC[C@H]1C(=O)N[C@@H](CCCCN)C(=O)NCC(=O)N[C@H](C(=O)N[C@@H](CCCCN)C(=O)N1CCC[C@H]1C(=O)N[C@@H](CCCCN)C(=O)NCC(=O)N[C@H](C(=O)N[C@@H](CCCCN)C(=O)N1CCC[C@H]1C(=O)N[C@@H](CCCCN)C(=O)NCC(N)=O)[C@@H](C)O)[C@@H](C)O)[C@@H](C)O ({Benzoyl(5-Br-2-OH)}-[X1]TKPK(Palmitoyl)GTKPKGTKPKGTKPKG-NH2)	18.4	0.2	92.9 (≈ 250 µg/mL)	Active	0.2	Active	74.3 (≈ 200 µg/mL)	0.4	Active	16.5	Unstable	20.4	Active	37.6			
C/C(=N\OCC(=O)NCC(=O)N[C@@H](Cc1ccccc1)C(=O)N[C@@H](CC(C)C)C(=O)NCC(=O)N[C@H](C(=O)N[C@@H](CCCCN)C(=O)N1CCC[C@@H]1C(=O)N[C@H](CCCCN)C(=O)NCC(=O)N[C@@H](C(=O)N[C@H](CCCCN)C(=O)N1CCC[C@H]1C(=O)N[C@H](CCCCN)C(=O)NCC(=O)N[C@@H](C(=O)N[C@@H](CCCCN)C(=O)N1CCC[C@@H]1C(=O)N[C@H](CCCCN)C(=O)NCC(=O)N[C@@H](C(=O)N[C@H](CCCCN)C(=O)N1CCC[C@H]1C(=O)N[C@H](CCCCN)C(=O)NCC(N)=O)[C@H](C)O)[C@H](C)O)[C@H](C)O)[C@@H](C)O)c1ccc(NC(=O)c2cc(Br)ccc2O)cc1				Active		Active			Active				inactive			Stable	Stable
CC(=O)c1ccc(NC(=O)c2cc(Br)ccc2O)cc1		10.2	7.5 (≈ 2.51 µg/mL)	Active	2.5		59.8 (≈ 20 µg/mL)	2.1	Active	18.6		76.5		15.9			

Reference: ChEMBL document CHEMBL5252539, “In vitro biological evaluation of new antimycobacterial salicylanilide-tuftsin conjugates” (Eur J Med Chem, 2017)
